This passage reports IC50, Activity and Change in amplitude response results from ChEMBL document CHEMBL1123302, “Antagonists of substance P. Further modifications of substance P antagonists obtained by replacing either positions 7, 9 or 7, 8 and 11 of SP with D-amino acid residues” (J Med Chem, 1986).

pIC50: −log10 of the molar value.

The target of one assay is Substance-P receptor (Rattus norvegicus, UniProt P14600). Put plainly: Histamine releasing activity of Substance P from isolated rat peritoneal mast cells. The assay is classed as functional. The procedure, abridged: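 Histamine release from isolated rat peritoneal mast cells, method of Fretwell et al. Dose-response curves were built over a range of concentrations, and EC50 values were calculated from the curves.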

Assay [1] has as its target Substance-P receptor (Cavia porcellus) (UniProt P30547). Kind of assay: In vitro inhibition of substance P (6-11) hexapeptide induced contractions of the guinea pig ileum at 10 uM. The assay is classed as tissue-based. Summed up:
(§1)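 Agonist (SP or SP(6-11)-hexapeptide) dose-response curves on a 3-min cycle with 1-min contact, then washout. Dose ratio = agonist EC50 with antagonist / EC50 alone. At least two preparations per compound; ratios below 2 taken as insignificant.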

Assay [2] shares this target. Kind of assay: In vitro inhibition of substance P induced contractions of the guinea pig ileum at 10 uM. The assay is classed as tissue-based. Summed up:
as §1

For assay [3] the target is unchanged. Kind of assay: In vitro inhibition of substance P induced contractions of the guinea pig ileum at 5 uM. The assay is classed as tissue-based. The procedure, abridged:
as §1

For assay [4] the target is unchanged. Put plainly: In vitro inhibition of substance P (6-11) hexapeptide induced contractions of the guinea pig ileum at 5 uM. The assay is classed as tissue-based. Summed up:
as §1

Assay [5] has as its target Substance-P receptor (Rattus norvegicus) (UniProt P14600). Put plainly: Antagonistic activity against Substance P receptor in rat spinal cord at concentration of 5 uM.
The target is the same in assay [6]. Kind of assay: Antagonistic activity against Substance P receptor in rat spinal cord at concentration of 50 uM.
For assay [7] the target is unchanged. Put plainly: Antagonistic activity against Substance P(6-11) receptor in rat spinal cord at concentration of 50 uM.
Assay [8] has the same target. Put plainly: Antagonistic activity against Substance P(6-11) receptor in rat spinal cord at concentration of 5 uM.
The target of assay [9] is Metabotropic glutamate receptor 3 (Rattus norvegicus) (UniProt P31422). Put plainly: Antagonistic activity against Glutamate receptor in rat spinal cord at concentration of 50 uM. The assay is classed as functional, tissue-based. Summed up: (§2)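 Neonatal rat spinal cord, hemisected sagittally, superfused at 1 mL/min with oxygenated Krebs-Henseleit medium containing 0.5% urethane at room temperature. Agonists were given in 2-mL doses in the superfusate. Antagonist was superfused continuously for at least 15 min before agonist retesting. Read-out was ventral root depolarization (DC potential, ventral root vs cord body), measured as amplitude and area of response.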

Assay [10] deals with Substance-P receptor (Rattus norvegicus) (UniProt P14600). Kind of assay: Antagonistic activity against Substance P(6-11) receptor in rat spinal cord at concentration of 10 uM.
For assay [11] the target is unchanged. Put plainly: Antagonistic activity against Substance P receptor in rat spinal cord at concentration of 10 uM.
In assay [12] the target is Metabotropic glutamate receptor 3 (Rattus norvegicus) (UniProt P31422). Put plainly: Antagonistic activity against Glutamate receptor in rat spinal cord at concentration of 10 uM. The assay is classed as functional, tissue-based. Summed up:
as §2

Chain of Substance-P receptor (Cavia porcellus) (P30547 whole entry): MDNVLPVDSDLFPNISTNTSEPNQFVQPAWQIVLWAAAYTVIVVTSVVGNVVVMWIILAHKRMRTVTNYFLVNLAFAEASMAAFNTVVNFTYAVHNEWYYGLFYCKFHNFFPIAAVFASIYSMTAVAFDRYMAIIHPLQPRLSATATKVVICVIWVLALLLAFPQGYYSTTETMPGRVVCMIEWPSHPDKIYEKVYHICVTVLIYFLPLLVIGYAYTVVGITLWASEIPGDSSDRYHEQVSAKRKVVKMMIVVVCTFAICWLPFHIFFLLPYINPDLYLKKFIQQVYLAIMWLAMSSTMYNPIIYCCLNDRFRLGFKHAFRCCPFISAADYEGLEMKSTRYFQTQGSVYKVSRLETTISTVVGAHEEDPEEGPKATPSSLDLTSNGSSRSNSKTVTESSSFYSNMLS
Chain of Metabotropic glutamate receptor 3 (Rattus norvegicus) (P31422 23-879 limits assumed): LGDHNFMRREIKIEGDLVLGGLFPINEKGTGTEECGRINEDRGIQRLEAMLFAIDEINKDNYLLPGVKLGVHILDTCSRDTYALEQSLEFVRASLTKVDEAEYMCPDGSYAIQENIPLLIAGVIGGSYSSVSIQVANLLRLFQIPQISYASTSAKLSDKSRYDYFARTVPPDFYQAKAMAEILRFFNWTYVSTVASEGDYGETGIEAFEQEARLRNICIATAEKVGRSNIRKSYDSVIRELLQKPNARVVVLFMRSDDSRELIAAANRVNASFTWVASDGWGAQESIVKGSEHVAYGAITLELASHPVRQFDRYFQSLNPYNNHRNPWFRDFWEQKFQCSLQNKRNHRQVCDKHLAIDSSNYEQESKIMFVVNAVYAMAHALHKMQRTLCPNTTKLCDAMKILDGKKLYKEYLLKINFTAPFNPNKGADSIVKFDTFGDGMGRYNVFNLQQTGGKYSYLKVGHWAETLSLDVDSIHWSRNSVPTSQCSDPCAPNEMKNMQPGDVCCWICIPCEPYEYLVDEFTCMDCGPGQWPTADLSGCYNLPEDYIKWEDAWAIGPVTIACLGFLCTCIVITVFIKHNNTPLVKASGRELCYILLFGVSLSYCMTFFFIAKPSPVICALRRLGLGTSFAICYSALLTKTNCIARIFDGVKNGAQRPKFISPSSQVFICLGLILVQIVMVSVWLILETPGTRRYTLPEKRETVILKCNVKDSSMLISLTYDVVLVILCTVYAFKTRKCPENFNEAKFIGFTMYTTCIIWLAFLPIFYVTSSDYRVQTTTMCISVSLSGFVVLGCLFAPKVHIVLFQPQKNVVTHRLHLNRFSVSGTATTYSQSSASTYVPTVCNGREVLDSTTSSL
Chain of Substance-P receptor (P14600 whole entry): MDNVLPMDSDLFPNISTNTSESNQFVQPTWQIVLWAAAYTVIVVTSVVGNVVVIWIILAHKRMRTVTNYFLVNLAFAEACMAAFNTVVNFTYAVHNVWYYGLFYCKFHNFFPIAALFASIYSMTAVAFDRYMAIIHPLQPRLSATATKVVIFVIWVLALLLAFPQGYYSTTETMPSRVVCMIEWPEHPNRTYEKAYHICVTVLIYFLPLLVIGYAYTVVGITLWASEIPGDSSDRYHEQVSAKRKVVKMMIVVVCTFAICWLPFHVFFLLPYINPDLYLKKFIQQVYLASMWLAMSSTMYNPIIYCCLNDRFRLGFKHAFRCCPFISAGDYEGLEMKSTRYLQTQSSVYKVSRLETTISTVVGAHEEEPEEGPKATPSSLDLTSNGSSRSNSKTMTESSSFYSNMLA
Chain of Substance-P receptor (Rattus norvegicus) (P14600 whole entry, looked up): as the sequence (P14600 whole entry) above

Turning to `COC(=O)[C@@H](CCSC)NC(=O)[C@@H](CC(C)C)SCCNC(=O)[C@@H](Cc1ccccc1)NC(=O)[C@@H](Cc1ccccc1)NC(=O)[C@H](CCC(N)=O)NC(=O)[C@H](CCC(N)=O)NC(=O)[C@H]1CCCN1C(=O)[C@H](CCCCNC(=O)OCc1ccccc1)NC(=O)[C@H]1CCCN1C(=O)[C@H](CCCN=C(N)N)NC(=O)OCc1ccccc1`, at Substance-P receptor, the pIC50 is 4.60.

At Substance-P receptor, `COC(=O)[C@@H](CCSC)NC(=O)[C@H](CC(C)C)SCCNC(=O)[C@@H](Cc1ccccc1)NC(=O)[C@@H](Cc1ccccc1)NC(=O)[C@H](CCC(N)=O)NC(=O)[C@H](CCC(N)=O)NC(=O)[C@H]1CCCN1C(=O)[C@H](CCCCNC(=O)OCc1ccccc1)NC(=O)[C@H]1CCCN1C(=O)[C@H](CCCNC(=N)N)NC(=O)OCc1ccccc1` gave a pIC50 of 4.48.

With `CSCC[C@H](NC(=O)[C@H](CC(C)C)NC(=O)[C@@H](Cc1c[nH]c2ccccc12)NC(=O)[C@H](Cc1ccccc1)NC(=O)[C@@H](Cc1ccccc1)NC(=O)[C@H](CCCNC(=N)N)NC(=O)[C@H](CC(N)=O)NC(=O)[C@@H]1CCCN1C(=O)[C@H](CCCCNC(=O)OCc1ccccc1)NC(=O)[C@H]1CCCN1C(=O)[C@H](CCCNC(=N)N)NC(=O)OCc1ccccc1)C(N)=O`, the pIC50 at Substance-P receptor is 6.30.

For `COC(=O)[C@@H](CCSC)NC(=O)[C@@H](CC(C)C)NC(=O)CNC(=O)[C@@H](Cc1c[nH]c2ccccc12)NC(=O)[C@@H](Cc1c[nH]c2ccccc12)NC(=O)[C@H](CCC(N)=O)NC(=O)[C@H](CCC(N)=O)NC(=O)[C@@H]1CCCN1C(=O)[C@H](CCCCNC(=O)OCc1ccccc1)NC(=O)[C@@H]1CCCN1C(=O)[C@H](CCCN=C(N)N)NC(=O)OCc1ccccc1`, the Activity in assay [1] is 37 dose ratio; in [2] it was 17.2 dose ratio; in [3], 15 dose ratio; in [4], 34 dose ratio.

`COC(=O)[C@@H](CCSC)NC(=O)[C@H](CC(C)C)SCCNC(=O)[C@H](Cc1ccccc1)NC(=O)[C@@H](Cc1ccccc1)NC(=O)[C@H](CCCN=C(N)N)NC(=O)[C@H](CC(N)=O)NC(=O)OCc1ccccc1`: the Activity in assay [1] is 225 dose ratio; in assay [2] it was 18.2 dose ratio; in assay [3] it was 5.8 dose ratio; in [4], 69 dose ratio.

As to `CSCCC(NC(=O)C(CC(C)C)NC(=O)[C@@H](Cc1c[nH]c2ccccc12)NC(=O)[C@H](Cc1ccccc1)NC(=O)[C@@H](Cc1c[nH]c2ccccc12)NC(=O)[C@H](CCC(N)=O)NC(=O)[C@H](CCC(N)=O)NC(=O)[C@@H]1CCCN1C(=O)[C@H](CCCCN)NC(=O)[C@H]1CCCN1C(=O)[C@@H](N)CCCNC(=N)N)C(N)=O` (stereo in doubt), the pIC50 against Substance-P receptor was 5.40.

With `COC(=O)C(CCSC)NC(=O)[C@@H](CC(C)C)SCCNC(=O)[C@@H](Cc1ccccc1)NC(=O)[C@H](Cc1ccccc1)NC(=O)[C@H](CCC(N)=O)NC(=O)[C@H](CCC(N)=O)NC(=O)[C@H]1CCCN1C(=O)[C@H](CCCCN)NC(=O)[C@H]1CCCN1C(=O)[C@@H](N)CCCN=C(N)N` (stereo in doubt), the Activity was 19 dose ratio in assay [1], less than 2 dose ratio in assay [2], less than 2 dose ratio in [3] and 3.1 dose ratio in assay [4].

On to `COC(=O)C(CCSC)NC(=O)[C@H](CC(C)C)SCCNC(=O)[C@@H](Cc1ccccc1)NC(=O)[C@@H](Cc1ccccc1)NC(=O)[C@H](CCC(N)=O)NC(=O)[C@H](CCC(N)=O)NC(=O)[C@H]1CCCN1C(=O)[C@H](CCCCN)NC(=O)[C@H]1CCCN1C(=O)[C@@H](N)CCCN=C(N)N` (stereo in doubt), for which the Activity in assay [1] worked out at 3.4 dose ratio; in assay [2], 3.6 dose ratio; in assay [3], 2.7 dose ratio; in assay [4] it was 2.5 dose ratio.

Regarding `COC(=O)[C@@H](CCSC)NC(=O)C(CC(C)C)NC(=O)[C@@H](Cc1c[nH]c2ccccc12)NC(=O)[C@H](Cc1c[nH]c2ccccc12)NC(=O)[C@@H](Cc1c[nH]c2ccccc12)NC(=O)[C@H](CCC(N)=O)NC(=O)[C@H](CCC(N)=O)NC(=O)[C@@H]1CCCN1C(=O)[C@H](CCCCNC(=O)OCc1ccccc1)NC(=O)[C@@H]1CCCN1C(=O)[C@H](CCCN=C(N)N)NC(=O)OCc1ccccc1` (stereo in doubt), the Activity is 10.7 dose ratio in [1], 9.8 dose ratio in [2], 6.2 dose ratio in assay [3] and 7.2 dose ratio in [4].

For the molecule `COC(=O)[C@@H](CCSC)NC(=O)C(CC(C)C)SCCNC(=O)[C@H](Cc1ccccc1)NC(=O)[C@@H](Cc1ccccc1)NC(=O)[C@H](CCC(N)=O)NC(=O)[C@H](CCC(N)=O)NC(=O)C1CCCN1C(=O)OC(C)(C)C` (stereo in doubt), the Change in amplitude response in [5] was 42%; in assay [6], -62%; in [7], -80%; in assay [8], -7%; in assay [9] it was -50%. Further, the Activity in assay [1], in assay [2], in assay [3] and in assay [4] was less than 2 dose ratio in each case.

On to `COC(=O)[C@@H](CCSC)NC(=O)[C@H](CC(C)C)N(C)C(=O)CN(C)C(=O)[C@H](Cc1ccccc1)NC(=O)[C@@H](Cc1ccccc1)NC(=O)[C@H](CCC(N)=O)NC(=O)[C@H](CCC(N)=O)NC(=O)C1CCCN1C(=O)OC(C)(C)C` (stereo in doubt), for which the Activity in assay [1], in [2], in assay [3] and in assay [4] was less than 2 dose ratio in each case.

With `COC(=O)[C@@H](CCSC)NC(=O)[C@H](CC(C)C)N(C)C(=O)CN(C)C(=O)[C@H](Cc1ccccc1)NC(=O)[C@@H](Cc1ccccc1)NC(=O)[C@H](CCC(N)=O)NC(=O)[C@H](CCC(N)=O)NC(=O)C1CCCN1C(=O)[C@H](CCCCN)NC(=O)C1CCCN1C(=O)[C@@H](N)CCCN=C(N)N` (stereo in doubt), the Activity was 2.5 dose ratio in [1], less than 2 dose ratio in [2], less than 2 dose ratio in [3] and less than 2 dose ratio in assay [4].

Consider `COC(=O)[C@@H](CCSC)NC(=O)[C@H](CC(C)C)SCCNC(=O)[C@H](Cc1ccccc1)NC(=O)[C@@H](Cc1ccccc1)NC(=O)[C@H](CCC(N)=O)NC(=O)[C@H](CCC(N)=O)NC(=O)C1CCCN1C(=O)OC(C)(C)C` (stereo in doubt), for which the Change in amplitude response in assay [5] was 40%; in [6], -54%; in assay [7], -74%; in assay [8], -28%; in [9] it was -43%. Besides, the Activity in assay [1] was 10 dose ratio; in assay [2], 2.3 dose ratio; in assay [3], less than 2 dose ratio; in assay [4], 3 dose ratio.

Take `COC(=O)[C@@H](CCSC)NC(=O)[C@H](CC(C)C)SCCNC(=O)[C@H](Cc1ccccc1)NC(=O)[C@@H](Cc1ccccc1)NC(=O)[C@H](CCCN=C(N)N)NC(=O)[C@H](CC(N)=O)NC(=O)C1CCCN1C(=O)[C@H](CCCCNC(=O)OCc1ccccc1)NC(=O)C1CCCN1C(=O)[C@H](CCCN=C(N)N)NC(=O)OCc1ccccc1` (stereo in doubt): the Activity in [1] came out at 68 dose ratio; in assay [2] it was 20 dose ratio; in assay [3], 18.5 dose ratio; in assay [4], 54.5 dose ratio.

As to `COC(=O)[C@H](CCSC)NC(=O)[C@H](CC(C)C)NC(=O)[C@@H](Cc1c[nH]c2ccccc12)NC(=O)[C@H](Cc1ccccc1)NC(=O)[C@@H](Cc1ccccc1)NC(=O)[C@H](CCCCN)NC(=O)[C@H](CC(N)=O)NC(=O)C1CCCN1C(=O)[C@H](CCCCN)NC(=O)C1CCCN1C(=O)[C@@H](N)CCCN=C(N)N` (stereo in doubt), the results for the Change in amplitude response in assay [10], in assay [11] and in [12] were -54%, 9% and 8%, respectively. Also, the Activity in assay [1], in assay [2], in assay [3] and in assay [4] was less than 2 dose ratio in each case.

As for `COC(=O)[C@H](CCSC)NC(=O)[C@H](CC(C)C)NC(=O)[C@@H](Cc1c[nH]c2ccccc12)NC(=O)[C@H](Cc1ccccc1)NC(=O)[C@@H](Cc1ccccc1)NC(=O)[C@H](CCCN=C(N)N)NC(=O)[C@H](CC(N)=O)NC(=O)C1CCCN1C(=O)[C@H](CCCCN)NC(=O)C1CCCN1C(=O)[C@@H](N)CCCN=C(N)N` (stereo in doubt), the Activity is 4 dose ratio in assay [1], 6 dose ratio in assay [2], 2.2 dose ratio in assay [3] and 2.2 dose ratio in assay [4].

Take `CSCC[C@H](NC(=O)[C@H](CC(C)C)NC(=O)[C@@H](Cc1c[nH]c2ccccc12)NC(=O)[C@H](Cc1ccccc1)NC(=O)[C@@H](Cc1ccccc1)NC(=O)[C@H](CCCN=C(N)N)NC(=O)[C@H](CC(N)=O)NC(=O)C1CCCN1C(=O)[C@H](CCCCN)NC(=O)C1CCCN1C(=O)[C@@H](N)CCCN=C(N)N)C(=O)O` (stereo in doubt): the Activity in [1], in assay [2], in assay [3] and in [4] was less than 2 dose ratio throughout.

What is called pIC50 is the negative decadic logarithm of the IC50, by convention in mol/L. A low value points to a high IC50.
